ChEMBL document CHEMBL1122224, “Synthesis and gastric antisecretory properties of 4,5-unsaturated derivatives of 15-deoxy-16-hydroxy-16-methylprostaglandin E1” (J Med Chem, 1983)

Tests used:
Canis familiaris [1] = experiment: Antisecretory activity after iv administration in histamine-stimulated Heidenhain pouch dogs; Range is 0.1-0.3; format: functional; settings: Canis lupus familiaris
Method in brief: (§1)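 Conscious Heidenhain-pouch dogs, fasted 18 h, with iv saline. Histamine is infused at 1.0 mg/h (about 13.0 mL/h) to a steady plateau. A single iv bolus of PG follows, from ethanol stock diluted in isoosmotic phosphate buffer (≤20% alcohol). Doses are log-spaced, usually 0.1–100 μg/kg, with ≥2 dogs per dose. Acid is measured by titration to pH 7.0 in 15-min samples; ED50 is the 50% inhibition of total acid output.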

Canis familiaris [2] = experiment: Antisecretory activity after ig administration in histamine-stimulated gastric fistula dogs; Range is 0.3-1.0; format: functional; settings: Canis lupus familiaris, Stomach, po
Method in brief: (§2)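 Conscious gastric-fistula dogs, fasted 18 h, in Pavlov stands with iv 0.15 M NaCl. After basal collection, histamine is infused iv at 1.0 mg/h (about 6.5 mL/h). At the steady-state plateau, the PG is given intragastrically through a dosing plug and the cannula is closed 30 min. Collections are then taken every 15 min and titrated with 0.1 N NaOH to pH 7.0.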

Rattus norvegicus = experiment: Diarrheal effect after ig administration in rats; format: functional; settings: po
Method in brief: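 Male Charles River rats, 210–230 g, are fasted 24 h and housed singly. Logarithmically graded oral PG doses are given, N = 6–12. Diarrhea is scored all-or-none at hourly intervals up to 8 h after dosing, and an ED50 is derived.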

[3] = Ratio of ED50 of diarrheal effect to antisecretory effect; format: ADME; settings: read-out: Therapeutic index
Method in brief: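 Ratio of the oral diarrheal ED50 in fasted male rats to the ig antisecretory ED50 in histamine-stimulated gastric-fistula dogs.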

Canis familiaris [4] = experiment: Antisecretory activity after ig administration in histamine-stimulated gastric fistula dogs; Range is 2.4-3.0; format: functional; settings: Canis lupus familiaris, Stomach, po; method in brief: as §2
Canis familiaris [5] = experiment: Antisecretory activity after iv administration in histamine-stimulated Heidenhain pouch dogs.; format: functional; settings: Canis lupus familiaris; method in brief: as §1
Canis familiaris [6] = experiment: Antisecretory activity after iv administration in histamine-stimulated Heidenhain pouch dogs; Range is 0.3-1.0; format: functional; settings: Canis lupus familiaris; method in brief: as §1
Canis familiaris [7] = experiment: Antisecretory activity after ig administration in histamine-stimulated gastric fistula dogs; Range is 4.5-10.0; format: functional; settings: Canis lupus familiaris, Stomach, po; method in brief: as §2
Canis familiaris [8] = experiment: Antisecretory activity after ig administration in histamine-stimulated gastric fistula dogs; Range is 5.5-10.0; format: functional; settings: Canis lupus familiaris, Stomach, po; method in brief: as §2
Canis familiaris [9] = experiment: Antisecretory activity after ig administration in histamine-stimulated gastric fistula dogs; Range is 6.5-10.0; format: functional; settings: Canis lupus familiaris, Stomach, po; method in brief: as §2

| SMILES | ED50 (Rattus norvegicus) [µg/kg] | selectivity ratio [3] | also measured |
| --- | --- | --- | --- |
| CCCCC(C)(O)C/C=C/[C@H]1[C@H](O)CC(=O)[C@@H]1CC/C=C\CCC(=O)OC (stereo not given in full) [ENISOPROST] | 62 | 208 | ED50 (Canis familiaris [1]): 0.1 µg/kg; ED50 (Canis familiaris [2]): 0.3 µg/kg |
| CCCCC(C)(C)[C@H](O)/C=C/C1[C@H](O)CC(=O)[C@@H]1C/C=C\CCCC(=O)OC (stereo not given in full) | 10 | 4.2 | ED50 (Canis familiaris [4]): 2.4 µg/kg |
| CCCCC(C)(O)C/C=C/[C@H]1[C@H](O)CC(=O)[C@@H]1CC/C=C/CCC(=O)OC (stereo not given in full) |  |  | ED50 (Canis familiaris [5]): 10 µg/kg |
| CCCCC(C)(O)C/C=C/[C@H]1[C@H](O)CC(=O)[C@@H]1C/C=C\CCCC(=O)OC (stereo not given in full) | 124 | 27.6 | ED50 (Canis familiaris [6]): 0.3 µg/kg; ED50 (Canis familiaris [7]): 4.5 µg/kg |
| CCCCC(C)(O)C/C=C/[C@H]1[C@H](O)CC(=O)[C@@H]1CCC#CCCC(=O)OC (stereo not given in full) |  |  | ED50 (Canis familiaris [5]): > 100 µg/kg |
| CCCCC(C)(O)C/C=C/[C@H]1[C@H](O)CC(=O)[C@@H]1CCCCCCC(=O)OC (stereo not given in full) [MISOPROSTOL] | 366 | 66.5 | ED50 (Canis familiaris [6]): 0.3 µg/kg; ED50 (Canis familiaris [8]): 5.5 µg/kg |
| CCCCC[C@](C)(O)/C=C/C1[C@H](O)CC(=O)[C@@H]1C/C=C\CCCC(=O)OC (stereo not given in full) | 27 | 4.2 | ED50 (Canis familiaris [9]): 6.5 µg/kg |
